Active and inactive are the calls of the source. No cut-off for these calls is given here.
Legend:
[1] = Oral bioavailability in rhesus monkey; assay type: ADME, organism-based, Macaca mulatta; details: in vivo
[2] = Plasma clearance in dog; assay type: ADME, organism-based, Canis lupus familiaris
Mus musculus = assay: Dose normalized Cmax in po dosed mouse; assay type: ADME, organism-based; details: in vivo
[3] = Tmax in human at 175 mg, po QID administered on day 1 followed by 2-days wash out period after which dosing continued up to day 11 measured on day 1; assay type: ADME, organism-based; details: in vivo
How it was run: (§1)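 Double-blind, placebo-controlled, randomized multiple oral dose study in healthy male volunteers (cohorts of eight; six active, two placebo). Dose given on day 1, then a two-day washout, then dosing days 4–11; for the QD arm, subjects were titrated over days 1–4. Venous plasma sampled predose and 0.5, 1, 1.5, 2, 4, 6, 8, 10, 12 h postdose on days 1, 4 and 11. Tmax reported as median (min–max).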

Homo sapiens [4] = assay: Toxicity in human assessed as occurrence of flushing at 5 to 200 mg, po administered as single dose; assay type: organism-based; details: in vivo
[5] = Cmin in human at 50 mg, po BID administered on day 1 followed by 2-day wash out period after which dosing continued up to day 11 measured on day 11 at 12 hrs; assay type: ADME, organism-based; details: in vivo, read-out: Cmin
How it was run: (§2)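 Healthy male volunteers took part in a double-blind, randomized, placebo-controlled dose-escalation study, with cohorts of 8 (6 on drug, 2 on placebo). Each subject got an oral dose on day 1, then a 2-day washout, then dosing on days 4–11. The 200 mg qd group was titrated over days 1–4. Venous plasma was sampled predose and 0.5–12 h postdose on days 1, 4 and 11, and predose on days 5–10 for troughs.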

[6] = Tmax in human at 100 mg, po BID administered on day 1 followed by 2-day wash out period after which dosing continued up to day 11 measured on day 1; assay type: ADME, organism-based; details: in vivo; how it was run: as §2
[7] = AUC (0 to 6 hrs) in human at 175 mg, po QID administered on day 1 followed by 2-days wash out period after which dosing continued up to day 11 measured on day 1; assay type: ADME, organism-based; parameters: time < 6 hr, dose 175 mg, route oral; details: plasma
How it was run: (§3)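 Double-blind, placebo-controlled, randomized dose-escalation study in healthy male volunteers, six cohorts of eight (six active, two placebo). Oral dose on day 1, two-day washout, then dosing days 4–11; the 200 mg qd cohort was titrated over days 1–4. Venous blood taken predose and at 0.5–12 h on days 1, 4 and 11; plasma drug measured. τ 12 h (bid), 24 h (qd), 8 h (tid), 6 h (qid).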

[8] = Cmin in human at 100 mg, po BID administered on day 1 followed by 2-day wash out period after which dosing continued up to day 11 measured on day 11 at 12 hrs; assay type: ADME, organism-based; details: in vivo, read-out: Cmin
How it was run: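 Healthy male volunteers, double-blind placebo-controlled randomized dose escalation; cohorts of eight (six active, two placebo). Oral dose on day 1, two-day washout, then dosing days 4–11. Venous blood predose and 0.5, 1, 1.5, 2, 4, 6, 8, 10, 12 h postdose on days 1, 4 and 11 for plasma drug; dosing interval (τ) 12 h for BID, 8 h for TID; Ctrough taken at end of interval.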

[9] = AUC (0 to 12 hrs) in human at 100 mg, po BID administered on day 1 followed by 2-day wash out period after which dosing continued up to day 11 measured on day 11; assay type: ADME, organism-based; parameters: time < 12 hr, dose 100 mg, route oral; details: plasma; how it was run: as §3
[10] = Cmax in human at 150 mg, po BID administered on day 1 followed by 2-day wash out period after which dosing continued up to day 11 measured on day 1; assay type: ADME, organism-based; parameters: dose 150 mg, route oral; details: in vivo; how it was run: as §3
[11] = Volume of distribution in rhesus monkey; assay type: ADME, organism-based, Macaca mulatta; details: in vivo
[12] = AUC (0 to 12 hrs) in human at 100 mg, po BID administered on day 1 followed by 2-day wash out period after which dosing continued up to day 11 measured on day 4; assay type: ADME, organism-based; parameters: time < 12 hr, dose 100 mg, route oral; details: plasma; how it was run: as §3
Rattus norvegicus [13] = assay: Dose normalized AUC in Sprague-Dawley rat at 10 mg/kg, po; assay type: ADME, organism-based; parameters: dose 10 mg/kg, route oral; details: in vivo
How it was run: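 Male Sprague-Dawley rats were dosed at 10 mg/kg po or 2 mg/kg iv in 80% PEG400/20% phosphate-buffered saline, fasted overnight before the oral dose. Jugular blood was sampled serially from 0.25 to 21 h over 24 h, and heparinized plasma was prepared. Drug was assayed by HPLC/MS/MS (quantitation range 1–2000 ng/mL).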

[14] = Cmin in human at titreated dose from day 1 to 4 followed by 200 mg, po QD administered up to day 11 measured on day 11 at 12 hrs; assay type: ADME, organism-based; details: in vivo, read-out: Cmin; how it was run: as §2
[15] = Cmax in human at 150 mg, po TID administered on day 1 followed by 2-days wash out period after which dosing continued up to day 11 measured on day 1; assay type: ADME, organism-based; parameters: dose 150 mg, route oral; details: in vivo; how it was run: as §2
Rattus norvegicus [16] = assay: Antidyslipedic activity in fasted Sprague-Dawley rat assessed as decrease in free fatty acid level at 0.001 mg/kg, po by NEFA C-free fatty acid assay; assay type: functional, organism-based; parameters: dose 0.001 mg/kg
How it was run: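 Male Sprague-Dawley rats fasted, compound by oral gavage, serial plasma sampling after dosing for free fatty acids over a time course; vehicle-dosed control group.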

[17] = Tmax in human at titreated po dose administered from day 1 to 4 followed by 200 mg, po QD administered up to day 11 measured on day 4; assay type: ADME, organism-based; details: in vivo; how it was run: as §1
Cytochrome P450 2D6 = Cytochrome P450 2D6 (Homo sapiens, UniProt P10635); assay: Activity at CYP2D6; assay type: ADME
Chain of Cytochrome P450 2D6 (P10635 whole entry): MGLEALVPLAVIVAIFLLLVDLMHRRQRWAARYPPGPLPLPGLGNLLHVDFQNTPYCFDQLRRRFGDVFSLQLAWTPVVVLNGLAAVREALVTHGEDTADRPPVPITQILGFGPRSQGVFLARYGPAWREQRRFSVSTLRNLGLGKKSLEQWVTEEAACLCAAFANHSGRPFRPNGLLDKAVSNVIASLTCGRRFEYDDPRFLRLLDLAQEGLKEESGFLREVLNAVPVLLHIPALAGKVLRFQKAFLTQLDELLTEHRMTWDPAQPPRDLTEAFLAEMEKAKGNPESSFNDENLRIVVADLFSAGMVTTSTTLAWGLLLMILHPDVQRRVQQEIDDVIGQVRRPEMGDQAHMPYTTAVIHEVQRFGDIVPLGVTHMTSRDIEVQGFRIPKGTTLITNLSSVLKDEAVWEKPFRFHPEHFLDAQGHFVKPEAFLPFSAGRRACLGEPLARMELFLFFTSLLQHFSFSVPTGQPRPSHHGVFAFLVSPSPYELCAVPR

[18] = Tmax in human at 150 mg, po TID administered on day 1 followed by 2-days wash out period after which dosing continued up to day 11 measured on day 1; assay type: ADME, organism-based; details: in vivo; how it was run: as §1
Homo sapiens [19] = assay: Antidyslipidemic activity in dyslipidemia patient assessed as change in HDL-c level at 150 mg administered TID during four week study relative to control; assay type: functional
[20] = AUC (0 to 8 hrs) in human at 150 mg, po TID administered on day 1 followed by 2-days wash out period after which dosing continued up to day 11 measured on day 4; assay type: ADME, organism-based; parameters: time < 8 hr, dose 150 mg, route oral; details: plasma; how it was run: as §3
[21] = Tmax in human at 50 mg, po BID administered on day 1 followed by 2-day wash out period after which dosing continued up to day 11 measured on day 1; assay type: ADME, organism-based; details: in vivo; how it was run: as §1
[22] = Cmin in human at 175 mg, po QID administered on day 1 followed by 2-days wash out period after which dosing continued up to day 11 measured on day 11 at 6 hrs; assay type: ADME, organism-based; details: in vivo, read-out: Cmin; how it was run: as §2
Homo sapiens [23] = assay: Activation of GPR109a receptor in po dosed human assessed as PGD2 metabolite level in urine; assay type: functional, organism-based
[24] = Volume of distribution in Sprague-Dawley rat at 2 mg/kg, iv; assay type: ADME, organism-based; parameters: dose 2 mg/kg, route intravenous; details: in vivo
How it was run: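 Male Sprague–Dawley rats dosed iv at 2 mg/kg in 80% PEG400/20% phosphate buffered saline. Jugular vein blood was serially sampled over 24 h, and plasma was prepared from sodium heparin blood. Plasma was analysed by HPLC/MS/MS (LLOQ 1 ng/mL, ULOQ 2000 ng/mL).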

[25] = Cmax in human at 100 mg, po BID administered on day 1 followed by 2-day wash out period after which dosing continued up to day 11 measured on day 1; assay type: ADME, organism-based; parameters: dose 100 mg, route oral; details: in vivo; how it was run: as §3
Homo sapiens [26] = assay: Toxicity in human assessed as occurrence of flushing administered as single dose; assay type: organism-based; details: in vivo
How it was run: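 Healthy volunteers scored subject-reported flushing with a flushing symptoms questionnaire after single oral doses and during repeat divided daily dosing.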

[27] = Apparent half life in human at titreated po dose administered from day 1 to 4 followed by 200 mg, po QD administered up to day 11 measured on day 11; assay type: ADME, organism-based; details: in vivo, read-out: t1/2(app) (converted); how it was run: as §3

## O=C(O)c1n[nH]c2c1C[C@H]1C[C@@H]21
[1]
  bioavailability: 39%
[2]
  clearance: 3.1 mL/min/kg
Mus musculus
  Cmax/dose: 3.5 µM·kg/mg
[3]
  Tmax: 1.25 h
Homo sapiens [4]
  Activity: Toxic
[5]
  concentration at 12 h: 0.045 nM
[6]
  Tmax: 1 h
[7]
  AUC at 6 h: 0.13 µM·h
[8]
  concentration at 12 h: 0.104 nM
[9]
  AUC at 12 h: 0.0611 µM·h
[10]
  Cmax: 41.2 nM
[11]
  Vd: 0.21 L/kg
[12]
  AUC at 12 h: 0.0657 µM·h
Rattus norvegicus [13]
  AUC/dose: 5.1 µM·kg·h/mg
[14]
  concentration at 12 h: 0.273 nM
[15]
  Cmax: 48400 nM
Rattus norvegicus [16]
  Activity: inactive
[17]
  Tmax: 1.5 h
Cytochrome P450 2D6
  Activity: Not Active
[18]
  Tmax: 0.5 h
Homo sapiens [19]
  Activity: 4.6%
[20]
  AUC at 8 h: 0.0885 µM·h
[21]
  Tmax: 1 h
[22]
  concentration at 6 h: 2.86 nM
Homo sapiens [23]
  Activity: Dose-dependent effect
[24]
  Vd: 0.53 L/kg
[25]
  Cmax: 31.5 nM
Homo sapiens [26]
  Activity: Dose-dependent effect
[27]
  half-life: 4.6 h

Reference: ChEMBL document CHEMBL2057168, “(1aR,5aR)1a,3,5,5a-Tetrahydro-1H-2,3-diaza-cyclopropa[a]pentalene-4-carboxylic acid (MK-1903): a potent GPR109a agonist that lowers free fatty acids in humans” (J Med Chem, 2012)
